Ecoli rRNA inh – inhibits bacterial ribosomal RNA function over humanized ribosomes; 350,000 compounds, 1.6% hits; GFP signal change (wild-type ribosome), % (concentration not given with the values); AID 720706; E. coli WT GFP vs humanized-ribosome RFP mutants, fluorescence, 24 h; active compounds read low; DMSO median 0, no signal -100;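 active means significant combined selectivity score with lowered wild-type GFP, culture density cut under 30%, mutant RFP and density less affected; inactive means any of these conditions unmet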
MLL AF4-AF9 inh – inhibitors of human MLL-AF4/AF9 interaction. inhibition, % at 10 µM. AlphaScreen, biotin-AF4 peptide binding to FLAG-AF9. 350,000 compounds, 0.47% hits;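 active means every replicate reaching a set inhibition limit, whatever the replicate mean, cut at about 25% in these data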;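 further: 0% = plate neutral control median and 100% = total signal loss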
E-sel inducer – E-selectin induction on HUVECs. P16581. HUVEC E-selectin immunofluorescence imaging; normalized: neutral wells 0, TNF-alpha wells 100. activation, % at 7.58 µM. 260,000 compounds, 0.37% hits. AID 686992;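 active means mean E-selectin-positive cell signal at least 10% of the positive control, reached in at least 60% of replicates, without over 20% cell loss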
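Assay system: HUVEC, human umbilical vein endothelial cells / Amount: 3,000 HUVEC/well / Controls: TNF-alpha positive control, DMSO neutral control / Compound dosing: single concentration / Medium: EGM-2 over gelatin coat / Evaluation: percent E-selectin-positive cells / Signal: immunofluorescence imaging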
S100A4 inh HTS – S100A4-myosin IIA interaction inhibition | P26447 | S100A4/TAMRA-MyoIIA peptide fluorescence polarization | inhibition, % at 10.7 µM | 360,000 compounds, 0.14% hits;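 active means mean inhibition of at least 70% across replicates, with every replicate also reaching that level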
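Test system – S100A4 monomer (human) · Compound – single-point compound testing · Schedule – 5 min incubation before reading · Probe or stimulus – TAMRA-labelled myosin IIA heavy-chain peptide probe, 5 nM · Benchmarks – neutral control DMSO, positive control TFP · Medium – Calcium-containing HEPES buffer, pH 7.2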
ERAP1 HTS inh – blocks human ERAP1 aminopeptidase activity; recombinant ERAP1, Leu-AMC fluorescence, 60 min; 340,000 compounds, 0.15% hits; Q9NZ08; inhibition, % at 10.7 µM;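 active means mean replicate inhibition of at least 30%, or all replicates individually reaching that 30% level; inactive means mean below 30% and not every replicate reaching it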;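 further: 0% = neutral control wells and 100% = L-leucinethiol positive control wells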
Target sequence (Q9NZ08 whole entry, looked up): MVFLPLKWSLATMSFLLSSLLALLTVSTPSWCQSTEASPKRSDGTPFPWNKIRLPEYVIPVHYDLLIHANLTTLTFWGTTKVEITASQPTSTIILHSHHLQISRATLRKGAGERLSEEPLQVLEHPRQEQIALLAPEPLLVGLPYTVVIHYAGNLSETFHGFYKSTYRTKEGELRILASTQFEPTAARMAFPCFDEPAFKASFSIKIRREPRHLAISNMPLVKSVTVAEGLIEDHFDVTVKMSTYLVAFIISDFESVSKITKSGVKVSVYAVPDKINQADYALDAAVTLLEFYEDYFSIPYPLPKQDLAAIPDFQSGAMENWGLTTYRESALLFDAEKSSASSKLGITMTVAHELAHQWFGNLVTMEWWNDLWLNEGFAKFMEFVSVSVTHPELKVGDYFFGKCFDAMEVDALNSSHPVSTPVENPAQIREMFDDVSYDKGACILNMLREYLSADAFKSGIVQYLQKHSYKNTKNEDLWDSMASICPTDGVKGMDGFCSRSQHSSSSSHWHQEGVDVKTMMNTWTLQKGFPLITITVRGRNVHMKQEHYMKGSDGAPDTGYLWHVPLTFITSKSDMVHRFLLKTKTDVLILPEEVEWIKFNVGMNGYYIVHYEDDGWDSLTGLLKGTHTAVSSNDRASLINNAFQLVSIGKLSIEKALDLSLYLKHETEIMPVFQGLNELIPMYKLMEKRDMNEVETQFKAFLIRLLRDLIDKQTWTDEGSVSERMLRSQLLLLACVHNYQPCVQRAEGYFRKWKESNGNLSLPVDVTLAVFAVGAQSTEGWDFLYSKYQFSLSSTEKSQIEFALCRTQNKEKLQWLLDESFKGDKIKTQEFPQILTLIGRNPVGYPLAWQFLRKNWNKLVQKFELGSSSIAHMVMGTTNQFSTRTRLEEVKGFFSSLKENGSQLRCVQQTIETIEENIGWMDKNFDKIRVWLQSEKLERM
SIRT5 block – sirtuin-5 (human) deacylase inhibition; Q9NXA8; Purified SirT5, succinyl-peptide AMC, trypsin-coupled fluorescence; inhibition, % at 15 µM; 330,000 compounds, 1.1% hits; in the data active means inhibition above about 15%
Numbers without * were called inactive; . = no result given; ! = a repeat was not active. The list is not random: actives were taken first. Their share in the collection is about 3.4%.

SMILES | Ecoli rRNA inh | MLL AF4-AF9 inh | E-sel inducer | S100A4 inh HTS | ERAP1 HTS inh | SIRT5 block
CCCNC(=O)N(C)C[C@@H]1Oc2ncc(Br)cc2C(=O)N([C@H](C)CO)C[C@@H]1C | 7.5 | 2.7 | -0.2 | 0.4 | -4.0 | 19.6*!
Cc1cc(F)ccc1NC(=O)C1CSC2(C)CCC(=O)N12 (centres undefined) | 13.1 | -0.6 | . | -1.9 | 1.9 | 18.0*
C[C@H]1CN([C@@H](C)CO)C(=O)c2cc(NS(C)(=O)=O)ccc2O[C@@H]1CN(C)S(=O)(=O)c1ccc(F)cc1 | 0.5 | -2.4 | -3.5 | -3.2 | . | 2.1
CCCCC(=O)NC(c1ccccc1Cl)c1ccc2cccnc2c1O (centres undefined) | 5.8 | 2.3 | 0.2 | 0.6 | -1.7 | 0.1
O=C(C1CCC1)N1CC[C@@H]2[C@@H](CO)Nc3ccc(C#Cc4cccc(F)c4)cc3[C@@H]21 | 0.1 | 1.8 | 6.6 | -14.3 | 3.1 | 1.0
COc1cc([N+](=O)[O-])cc(/C=N\NC(=O)C2COc3ccccc3O2)c1O (centres undefined) | -20.4* | -1.2 | 5.2 | -1.7 | 5.6 | 1.9
Cc1ccc(S(=O)(=O)N(C)C[C@H]2Oc3cc(C#Cc4ccncc4)ccc3S(=O)(=O)N([C@@H](C)CO)C[C@@H]2C)cc1 | -2.9 | 1.3 | 0.9 | -18.5 | 0.0 | 10.0
Cc1noc(C)c1S(=O)(=O)Nc1ccc2c(c1)C(=O)N([C@H](C)CO)C[C@@H](C)[C@@H](CN(C)S(=O)(=O)c1ccccc1)O2 | -4.3 | 0.0 | -0.2 | -26.1 | 1.9 | -8.2
COc1ccccc1NC(=O)N1CC(=O)N2[C@H](C1)[C@@H](c1ccc(C#Cc3ccccc3)cc1)[C@@H]2CO | 3.8 | -2.0 | -0.5 | -2.3 | -1.8 | 8.0
C=CCN=c1scc(-c2ccccc2)n1/N=C/c1ccccn1 | -47.3 | 27.9* | -0.6 | -0.4 | 0.1 | -1.1
Cc1cc2ccccn2c1C(=O)c1ccc(NN)c([N+](=O)[O-])c1 | -21.7 | -4.1 | . | -5.7 | 1.6 | 1.5
COC(=O)c1ccccc1NC(=O)c1ccc2c(c1)CC(C)O2 (centres undefined) | -29.1* | -5.5 | 0.4 | -5.6 | 1.2 | -3.7
COc1ccc(CNC(=O)C[C@H]2CC[C@@H](NS(=O)(=O)c3cccc(OC)c3)[C@H](CO)O2)cc1 | -1.1 | 0.2 | -0.3 | 16.7 | 0.5 | -2.6
CO[C@@H]1CN(C)C(=O)c2ccc(NC(=O)c3ccccc3F)cc2OC[C@@H](C)N(C(=O)c2ccccc2F)C[C@H]1C | 0.4 | 0.3 | 0.3 | -16.0 | -1.4 | 0.7
CC(C)(C)OC(=O)NOCC(=O)N(Cc1ccccc1)CC(O)COc1ccccc1 (centres undefined) | -18.1* | -0.8 | -0.1 | -11.2 | -0.1 | 1.6
CC(C)Cc1cc(C(=O)Nc2sc3c(c2C#N)CCCC3)no1 | -10.2 | 5.2 | 2.1 | 2.3 | -5.5 | -2.5
C[C@H](CO)N1C[C@H](C)[C@H](CN(C)C(=O)c2ccccc2F)Oc2ncc(Br)cc2C1=O | 7.7 | 0.4 | -0.1 | -4.3 | -0.3 | 26.2*!
COc1ccc(Cc2c(-c3cccc(Cl)c3)nc3ccc(C)cn23)c(C)c1 | 5.1 | 7.0 | 0.2 | -0.7 | 2.0 | 22.4*
CC#CC[N+](C)(C)CCCCCCCCCCCC | -59.4 | 2.6 | 1.0 | -2.7 | 42.4* | 2.6
Cc1cc2ccccn2c1C(=O)c1ccc(C#N)cc1 | -1.4 | 18.7 | 0.0 | -3.7 | 0.0 | -3.7
COCC(=O)N1CC2(C1)CN(Cc1cccc(OC)c1)[C@H](CO)c1c2c2ccc(OC)cc2n1C | -3.0 | . | 0.0 | -31.4 | . | 1.2
COc1ccc(/C=N\NC(=O)c2ccccc2)cc1COc1ccc(F)cc1 | -10.2 | -0.2 | 0.1 | 0.3 | -2.5 | -4.9
CCOC(=O)N(C)C[C@H]1OCc2cn(nn2)CCCC(=O)N([C@H](C)CO)C[C@H]1C | 3.0 | -1.0 | 0.0 | -6.9 | -2.2 | 16.5*
O=C(Nc1cccc(Cl)c1)Nc1sccc1-c1nc2ccccc2s1 | . | 4.6 | . | -4.3 | -3.5 | 10.6
CCC(=O)N(C)C[C@@H]1Oc2ncc(-c3ccc(F)cc3)cc2C(=O)N([C@@H](C)CO)C[C@@H]1C | 3.0 | -1.7 | -0.3 | 2.6 | 1.9 | 24.0*
SMILES | Ecoli rRNA inh | MLL AF4-AF9 inh | E-sel inducer | S100A4 inh HTS | ERAP1 HTS inh | SIRT5 block
Cc1cc(S(=O)(=O)Nc2ccc3ccccc3c2)c(C)s1 | -50.6* | -0.8 | . | -15.6 | -0.4 | 0.2
CCN(CC)Cc1c(C(=O)N/N=C/c2ccncc2)nnn1-c1nonc1N | 13.6 | -3.3 | 0.1 | 3.6 | . | -4.4
CC(=O)N1CCCCN2[C@H](CO)[C@H](c3ccc(C#Cc4ccccc4F)cc3)[C@@H]2C1 | -50.8 | -1.7 | 0.8 | 96.5* | 0.4 | -0.3
O=C(CCS(=O)(=O)c1ccccc1)N1CCCc2ccccc21 | 0.7 | -0.4 | 0.1 | -6.2 | -2.1 | 17.2*
CCOC(=O)[C@@H]1[C@H]2COc3ccccc3[C@H]2N2C(=O)N(c3ccc(F)cc3)C(=O)[C@]12C | -0.4 | 0.6 | -0.1 | 9.3 | 2.0 | -4.1
C[C@@H]1CN([C@H](C)CO)C(=O)c2c(c3ccccc3n2C)-c2ccccc2CO[C@H]1CN(C)Cc1cccc2c1OCCCO2 | -4.6 | 14.9 | 5.1 | -7.2 | -0.8 | 23.1*
CO[C@@H]1CN(C)C(=O)c2ccc(NC(=O)c3cccc(F)c3)cc2OC[C@@H](C)N(C(C)=O)C[C@H]1C | -2.7 | . | . | . | . | .
Cc1ccc(S(=O)(=O)Nc2cccc3c2O[C@@H](CN(C)Cc2ccc(Cl)c(Cl)c2)[C@@H](C)CN([C@H](C)CO)C3=O)cc1 | -1.3 | . | -0.7 | . | . | .
COc1ccc(CNc2ncnc3c2[nH]c2ccccc23)cc1 | -55.4* | -2.8 | . | -2.9 | -6.6 | -2.8
COc1ccc2c3c(n(C)c2c1)[C@@H](CO)NCC31CN(Cc2ccccc2Cl)C1 | -1.4 | 38.5* | -0.2 | 2.4 | -0.4 | -0.4

Source: PubChem BioAssay
